According to publication PMC3758425 (Biochemistry, 2013):
“Also recorded” adds a separate entry of the source.

Experiments:
CaM = conditions: non-acetylated α-syn, cited from earlier work
[1] = ref [36]; cited from earlier work
apo-CaM = conditions: non-acetylated α-syn; ref [28], [29]; cited from earlier work
[2] = non-acetylated form; ref [28]; cited from earlier work
[3] = molecular target: holo-CaM (Ca-bound human calmodulin) (Homo sapiens, UniProt P0DP23); test: NMR titration; conditions: compared with literature membrane binding, [55], [56]
Procedure, shortened: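 Human CaM was expressed in E. coli and purified, ¹⁵N-labelled, holo form, held constant at 100 μM. It was titrated with N-acetylated α-syn, as the 1–19 peptide or the full-length protein, in 50 mM MES, 100 mM NaCl, 3 mM CaCl₂, pH 6.4, 5% D₂O. Amide shifts were read by ¹⁵N HSQC at 800 MHz, 310 K. Ten amides were scaled to one reference residue and fitted globally to a two-state 1:1 model.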

α-syn: Full-length non-acetylated α-syn expressed in E. coli
binding affinity (two earlier studies) (CaM; ref [28], [29]): submicromolar range
Kd (CaM; read-out: dissociation constant (later study), ref [30]): ~10 µM
affinity for negatively charged membranes, effect of N-terminal acetylation [1]: N-terminal acetylation increases its affinity for negatively charged membranes
interaction with apo-CaM in earlier studies (apo-CaM): There is disagreement whether apo-CaM can interact with α-syn; also recorded: one report seeing interaction only in the presence of calcium-bound (holo-) CaM whereas the other observed little difference between the two forms
competition of CaM with membrane for α-syn binding [2]: CaM can compete with the membrane for α-syn binding
binding constant to holo-CaM relative to membranes containing anionic lipids [3]: comparable
